Calls of active or inactive are those of the source. No cut-off for these calls is given here.

Common to all, as to type: functional, organism-based
The test system of experiment [1] is Staphylococcus aureus. Put plainly: Induction of VraSR-dependent tcaA gene expression in Staphylococcus aureus KVR expressing N315 delta-vraSr mutant at 10 ug/mL after 30 mins by Northern blot analysis. A digest of the protocol: (§1)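 Total RNA, 10 µg per sample, was separated on a 1.5% agarose–20 mM guanidine thiocyanate gel in 1x TBE, then Northern blotted.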

The subject of experiment [2] is Staphylococcus aureus. Kind of experiment: Induction of VraSR-dependent tcaA gene expression in Staphylococcus aureus N315 at 16 ug/mL after 30 mins by Northern blot analysis. A digest of the protocol: as §1
Experiment [3] relates to Staphylococcus aureus. Put plainly: Induction of VraSR-dependent tcaA gene expression in Staphylococcus aureus KVR expressing N315 delta-vraSr mutant at 2 ug/mL after 30 mins by Northern blot analysis. In outline:
as §1

Experiment [4] concerns Staphylococcus aureus. Put plainly: Induction of VraSR-dependent tcaA gene expression in Staphylococcus aureus N315 at 10 ug/mL after 30 mins by Northern blot analysis. A digest of the protocol:
as §1

In the case of `CN[C@H](CC(C)C)C(=O)N[C@H]1C(=O)N[C@@H](CC(N)=O)C(=O)N[C@H]2C(=O)N[C@H]3C(=O)N[C@H](C(=O)N[C@H](C(=O)O)c4cc(O)cc(O)c4-c4cc3ccc4O)[C@H](O)c3ccc(c(Cl)c3)Oc3cc2cc(c3O[C@@H]2O[C@H](CO)[C@@H](O)[C@H](O)[C@H]2O[C@H]2C[C@](C)(N)[C@H](O)[C@H](C)O2)Oc2ccc(cc2Cl)[C@H]1O`, the outcome in experiment [1] and in experiment [3] was inactive. For the same compound, the result in experiment [2] and in experiment [4] was Active.
As for `Cc1onc(-c2ccccc2)c1C(=O)N[C@@H]1C(=O)N2[C@@H]1SC(C)(C)[C@@H]2C(=O)O`, the result in experiment [1] and in experiment [3] was inactive. Besides, the outcome in experiment [2] and in experiment [4] was Active.

The values above are taken from ChEMBL document CHEMBL1137645, “Functional characterization of TcaA: minimal requirement for teicoplanin susceptibility and role in Caenorhabditis elegans virulence” (2007).
